The source made the active and inactive calls. The calls are words filed in the database; no cut-off is given here.
Experiments:
[1] = system: HEp-2; assay: Cytotoxicity against human Hep2 cells after 24 hrs by MTT assay; type: functional, cell-based; conditions: HEp-2, 24 h
Procedure, shortened: (§1)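 Cells seeded at 1.2 × 10^4 per well in 96-well plates, grown 24 h, then treated over 10.7–81 µM for 6, 12, 24, 36 or 48 h. Viability read by MTT. DMSO kept below 0.05%. IC50 taken at 24 h.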

[2] = system: HEp-2; assay: Cytotoxicity against human Hep2 cells at 36 uM after 24 hrs by MTT assay; type: functional; procedure, shortened: as §1
[3] = system: HEp-2; assay: Induction of apoptosis in human Hep2 cells assessed as accumulation in subG1 phase using PI staining by flow cytometeric analysis; type: functional
Procedure, shortened: (§2)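 ATCC HEp-2 in RPMI-1640 with 10% FBS at 37 °C, 5% CO2, exposed to 36 µM for 0, 6, 12 or 24 h. 1 × 10^6 cells were fixed in 70% ethanol at 4 °C for at least 12 h, then stained on ice in the dark for 30 min with 50 µg/mL PI plus 1 mg/mL RNase A. Read by flow cytometry, ≥10 000 cells per sample. SubG1 counted as the apoptotic fraction. n = 3.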

[4] = system: HEp-2; assay: Induction of apoptosis in human Hep2 cells assessed as morphological changes at 36 uM after 24 hrs by microscopy; type: functional, cell-based
[5] = system: HEp-2; assay: Cell cycle arrest in human Hep2 cells assessed as accumulation at G2/M phase at 36 uM after 6 hrs using propidium iodide staining by flow cytometry; type: functional; procedure, shortened: as §2
[6] = system: HEp-2; assay: Cell cycle arrest in human Hep2 cells assessed as accumulation at G2/M phase at 36 uM after 12 hrs using propidium iodide staining by flow cytometry; type: functional; procedure, shortened: as §2
[7] = system: HEp-2; assay: Cell cycle arrest in human Hep2 cells assessed as accumulation at G2/M phase at 36 uM after 24 hrs using propidium iodide staining by flow cytometry; type: functional; procedure, shortened: as §2
[8] = system: HEp-2; assay: Induction of ROS generation in human Hep2 cells at 36 uM after 3 hrs relative to control; type: functional, cell-based
Procedure, shortened: (§3)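 Cells exposed to 36 µM for 0, 3, 6, 12 or 24 h, then loaded with DCF-DA (10 mM as printed) for 15 min at 37 °C. Harvested, resuspended in PBS and read by flow cytometry (ex 480 nm, em 525 nm). Result given as % DCF-positive cells. n = 3.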

[9] = system: HEp-2; assay: Induction of ROS generation in human Hep2 cells assessed as ratio of DCF-positive cells at 36 uM after 3 hrs relative to control; type: functional; procedure, shortened: as §3
[10] = system: HEp-2; assay: Induction of ROS generation in human Hep2 cells assessed as ratio of DCF-positive cells at 36 uM after 6 hrs relative to control; type: functional; procedure, shortened: as §3
[11] = system: HEp-2; assay: Induction of ROS generation in human Hep2 cells assessed as ratio of DCF-positive cells at 36 uM after 12 hrs relative to control; type: functional; procedure, shortened: as §3
[12] = system: HEp-2; assay: Induction of ROS generation in human Hep2 cells assessed as ratio of DCF-positive cells at 36 uM after 24 hrs relative to control; type: functional; procedure, shortened: as §3
[13] = system: HEp-2; assay: Induction of ROS generation in human Hep2 cells assessed as ROS level at 36 uM after 24 hrs in presence of N-acetyl-cysteine ROS scavenger; type: functional
Procedure, shortened: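 ROS read as % DCF-positive cells after 24 h co-incubation of 36 µM with 2.5 mM N-acetylcysteine. DCF-DA loading 15 min at 37 °C; flow cytometry at ex 480 / em 525 nm. n = 3.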

[14] = system: HEp-2; assay: Induction of apoptosis in human Hep2 cells assessed as accumulation in subG1 phase using PI staining at 36 uM after 24 hrs by flow cytometeric analysis in presence of N-acetyl-cysteine ROS scavenger; type: functional
Procedure, shortened: (§4)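 HEp-2 cells were pretreated 1 h with 2.5 mM N-acetylcysteine, then co-incubated with 36 µM for 24 h. They were then fixed in 70% ethanol (≥12 h, 4 °C) and stained on ice in the dark for 30 min with 50 µg/mL PI and 1 mg/mL RNase A. G2/M and subG1 fractions were read by flow cytometry, ≥10 000 cells counted. n = 3.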

[15] = system: HEp-2; assay: Induction of apoptosis in human Hep2 cells assessed as accumulation in G2/M phase using PI staining at 36 uM after 24 hrs by flow cytometeric analysis in presence of N-acetyl-cysteine ROS scavenger; type: functional; procedure, shortened: as §4
[16] = system: HEp-2; assay: Induction of apoptosis in human Hep2 cells assessed as apoptotic bodies using acridine orange staining at 36 uM after 24 hrs by microscopic analysis; type: functional, cell-based
[17] = system: HEp-2; assay: Induction of apoptosis in human Hep2 cells assessed as fragmented DNA using acridine orange staining at 36 uM after 24 hrs by microscopic analysis; type: functional, cell-based
[18] = system: HEp-2; assay: Induction of apoptosis in human Hep2 cells assessed as apoptotic bodies using acridine orange staining at 36 uM after 24 hrs by microscopic analysis in presence of N-acetyl-cysteine ROS scavenger; type: functional, cell-based
[19] = system: HEp-2; assay: Induction of apoptosis in human Hep2 cells assessed as fragmented DNA using acridine orange staining at 36 uM after 24 hrs by microscopic analysis in presence of N-acetyl-cysteine ROS scavenger; type: functional, cell-based
[20] = system: HEp-2; assay: Induction of apoptosis in human Hep2 cells assessed as decrease in mitochondrial membrane potential using rhodamine 123 staining at 36 uM after 24 hrs by FACScan flow cytometry; type: functional; design: scale not given: the % may be the effect or the level left
Procedure, shortened: (§5)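 Membrane potential: HEp-2 exposed to 36 µM for 0–24 h, alone or with 2.5 mM N-acetylcysteine for 24 h. Cells collected into PBS with 1 µg/mL rhodamine-123, held 15 min at 37 °C, then read by flow cytometry for % rhodamine-123-bright cells. n = 3.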

[21] = system: HEp-2; assay: Induction of apoptosis in human Hep2 cells assessed as decrease in mitochondrial membrane potential using rhodamine 123 staining at 36 uM after 24 hrs by FACScan flow cytometry in presence of N-acetyl-cysteine ROS scavenger; type: functional; design: scale not given: the % may be the effect or the level left; procedure, shortened: as §5
[22] = system: HEp-2; assay: Induction of apoptosis in human Hep2 cells assessed as increase in pro-apoptotic Bax protein at 36 uM after 6 hrs by Western blot analysis; type: functional, cell-based
Procedure, shortened: (§6)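 Treatment: 36 µM for 0, 6, 12 or 24 h, alone or with 2.5 mM N-acetylcysteine or 500 U/mL catalase. Lysis 60 min at 4 °C in Hepes pH 7.4/1% Triton X-100 with phosphatase and protease inhibitors, spin 13000g. Lysates run on 12% SDS-PAGE, blotted to nitrocellulose, probed with polyclonal antibodies, HRP/DAB detection. Representative of ≥3 experiments.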

[23] = system: HEp-2; assay: Induction of apoptosis in human Hep2 cells assessed as increase in cytochrome c at 36 uM after 12 hrs by Western blot analysis; type: functional, cell-based; procedure, shortened: as §6
[24] = system: HEp-2; assay: Induction of apoptosis in human Hep2 cells assessed as decrease in Bcl-2 at 36 uM after 12 hrs by Western blot analysis; type: functional, cell-based; conditions: in the assay text read “after 24 hrs” for “after 12 hrs”; procedure, shortened: as §6
[25] = system: HEp-2; assay: Induction of apoptosis in human Hep2 cells assessed as increase in AIF level at 36 uM after 6 hrs by Western blot analysis; type: functional, cell-based; procedure, shortened: as §6

## C=C1C(=O)[C@]23[C@H](O)[C@H]1CC[C@H]2[C@@]12CO[C@]3(O)[C@@H](O)[C@@H]1C(C)(C)CC[C@@H]2O [ORIDONIN]
[1]
  IC50: 37.1 µM
[2]
  Activity: 50%
[3]
  Activity: 26.57%
[4]
  Activity: Active
[5]
  Activity: 32.84%
[6]
  Activity: 40.57%
[7]
  Activity: 25.84%
[8]
  Activity: Active
[9]
  Activity: 16.65%
[10]
  Activity: 17.25%
[11]
  Activity: 24.21%
[12]
  Activity: 24.86%
[13]
  Activity: 4.41%
[14]
  Activity: 3.39%
[15]
  Activity: 14%
[16]
  Activity: Active
[17]
  Activity: Active
[18]
  Activity: inactive
[19]
  Activity: inactive
[20]
  Activity: 58.6%
[21]
  Activity: 89.31%
[22]
  Activity: Active
[23]
  Activity: Active
[24]
  Activity: Active
[25]
  Activity: Active

From ChEMBL document CHEMBL1165982, “Induction of G(2)/M phase arrest and apoptosis by oridonin in human laryngeal carcinoma cells” (J Nat Prod, 2010)
